The target in experiment [1] is T1, Adrenergic receptor alpha-1 (Rattus norvegicus, UniProt P15823+P23944+P43140).
T1 sequence (P15823 whole entry): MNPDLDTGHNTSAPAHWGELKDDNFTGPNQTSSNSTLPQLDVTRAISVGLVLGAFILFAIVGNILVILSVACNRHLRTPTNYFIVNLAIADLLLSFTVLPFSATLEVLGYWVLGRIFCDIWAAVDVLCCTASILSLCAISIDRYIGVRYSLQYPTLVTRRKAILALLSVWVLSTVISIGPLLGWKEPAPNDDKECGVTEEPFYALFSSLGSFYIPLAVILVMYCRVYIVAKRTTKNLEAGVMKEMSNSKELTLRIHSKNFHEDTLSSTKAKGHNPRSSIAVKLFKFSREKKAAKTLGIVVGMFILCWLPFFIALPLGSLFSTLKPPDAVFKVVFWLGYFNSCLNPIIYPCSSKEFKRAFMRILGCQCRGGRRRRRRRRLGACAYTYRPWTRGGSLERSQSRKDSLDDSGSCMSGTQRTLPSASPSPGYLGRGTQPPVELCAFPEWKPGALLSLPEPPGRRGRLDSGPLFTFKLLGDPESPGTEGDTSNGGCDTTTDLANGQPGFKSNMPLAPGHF
T1 sequence (P23944 whole entry): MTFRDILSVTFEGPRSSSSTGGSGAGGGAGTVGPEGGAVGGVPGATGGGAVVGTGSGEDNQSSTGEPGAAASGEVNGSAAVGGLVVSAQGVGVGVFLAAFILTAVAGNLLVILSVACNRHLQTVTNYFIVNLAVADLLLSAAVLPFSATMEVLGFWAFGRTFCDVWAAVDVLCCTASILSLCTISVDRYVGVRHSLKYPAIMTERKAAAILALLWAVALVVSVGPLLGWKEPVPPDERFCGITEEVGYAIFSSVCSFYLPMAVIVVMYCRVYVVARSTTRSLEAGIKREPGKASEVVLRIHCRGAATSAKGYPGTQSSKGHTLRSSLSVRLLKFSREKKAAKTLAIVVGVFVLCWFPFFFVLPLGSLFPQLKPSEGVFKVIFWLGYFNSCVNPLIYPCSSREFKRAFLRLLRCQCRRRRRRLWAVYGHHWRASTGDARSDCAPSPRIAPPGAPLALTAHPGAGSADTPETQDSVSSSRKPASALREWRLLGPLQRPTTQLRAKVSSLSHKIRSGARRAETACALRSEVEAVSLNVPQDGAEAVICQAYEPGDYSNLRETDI
T1 sequence (P43140 whole entry): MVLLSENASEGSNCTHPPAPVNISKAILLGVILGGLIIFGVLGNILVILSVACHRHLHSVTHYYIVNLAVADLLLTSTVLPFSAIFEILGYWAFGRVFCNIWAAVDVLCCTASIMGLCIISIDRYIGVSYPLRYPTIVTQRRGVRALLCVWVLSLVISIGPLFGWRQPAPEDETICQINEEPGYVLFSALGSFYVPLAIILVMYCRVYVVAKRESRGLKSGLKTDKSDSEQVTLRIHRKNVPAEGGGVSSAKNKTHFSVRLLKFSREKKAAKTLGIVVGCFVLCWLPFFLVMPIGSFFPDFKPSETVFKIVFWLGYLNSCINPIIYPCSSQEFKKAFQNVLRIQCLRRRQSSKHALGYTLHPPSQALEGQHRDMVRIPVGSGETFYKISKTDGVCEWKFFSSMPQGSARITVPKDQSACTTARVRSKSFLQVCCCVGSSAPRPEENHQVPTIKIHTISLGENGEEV
Description: Alpha-1 adrenergic receptor binding affinity in rat brain membranes. The experiment is classed as cell membranes. In outline: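 Rat frontal cortex membranes, washed in 50 mM Tris-HCl/10 mM MgCl2 pH 7.4, at about 300 µg/mL protein. Labelled with 0.1 nM [3H]prazosin in the same buffer. Nonspecific binding set by 10 µM phentolamine. 30 °C for 30 min, then filtration and scintillation counting, in triplicate.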

Experiment [2] deals with T2, Adrenergic receptor alpha-1 (Rattus norvegicus) (UniProt P15823+P23944+P43140). Put plainly: Antagonistic activity against Alpha-1 adrenergic receptor in rat aorta. The experiment is classed as functional, tissue-based. The method in brief:
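Rat aorta rings (rats 150-300 g, either sex) contracted by cumulative phenylephrine, with and without the antagonist. KB = [B]/(DR − 1), where DR is the dose ratio in the presence and absence of the antagonist.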

The nature of experiment [3]: Alpha 2 antagonistic adrenoceptor activity in human blood platelets Potency ratio: IC50(medetomidine)/IC50(analog). The experiment is classed as functional. In outline: (§1)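 Inhibition of epinephrine (30-100 µM)-induced primary-wave aggregation in aspirin (1 mM)-treated human platelet-rich plasma, with inhibitor added 1 min before agonist.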
Experiment [4] is described as follows: alpha 2 antagonistic adrenoceptor activity in human blood platelets Potency ratio: IC50(medetomidine)/IC50(analog). Type of experiment: functional. The method in brief:
as §1

For experiment [5], the target named is T2, Adrenergic receptor alpha-1 (Rattus norvegicus). Put plainly: Agonistic activity against Alpha-1 adrenergic receptor in rat aorta expressed as percent maximal analog response relative to phenylephrine as 100%. Type of experiment: functional, tissue-based. In outline: (§2)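 Aorta from rats of 150-300 g, either sex. Tissue checked with 30 nM phenylephrine, then a cumulative phenylephrine curve. After 90 min the test agent was added cumulatively. Contraction expressed as % of the maximum to 1 µM phenylephrine (= 100%). EC50 is the molar 50% effective concentration; Emax is the maximal response relative to phenylephrine.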

Experiment [6] in a line: Antagonistic activity against alpha2 adrenoceptor in human blood platelets expressed as IC50(medetomidine)/IC50(analog). Type of experiment: functional. The method in brief: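 Human platelet-rich plasma; inhibitor at various concentrations added 1 min before triggering aggregation with epinephrine (30-100 µM); aspirin 1 mM routinely added to study the primary-wave aggregation response.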

For experiment [7], the target named is T1, Adrenergic receptor alpha-1. Put plainly: 50% Molar effective concentration for agonistic activity against Alpha-1 adrenergic receptor in rat aorta. Type of experiment: functional, tissue-based. In outline:
as §2

`c1ccc2c3c(ccc2c1)CCCC3c1c[nH]cn1` (stereo not drawn): the Ki in experiment [1] came out at 655 nM. In experiment [2], this compound showed a Kb of 136 nM. In addition, the Potency ratio in experiment [3] worked out at 0.03.
In experiment [1], `C/C=C(\c1c[nH]cn1)c1cccc2ccccc12` displayed a Ki of 57 nM. Besides, the Potency ratio in experiment [4] stood at 0.01. In addition, the antagonist equilibrium constant (Kb) in experiment [2] was 3390 nM.
The compound `c1cc2c3c(cccc3c1)C(c1c[nH]cn1)CC2` (stereo not drawn) showed a Ki in experiment [1] of 55 nM. The Potency ratio in experiment [4] stood at 0.2. This compound also came in with an Emax in experiment [5] of 38%.
As to `CC(c1c[nH]cn1)c1cccc2ccccc12` (stereo not drawn), the Potency ratio in experiment [6] is recorded as 0.69. In experiment [1], this compound displayed a Ki of 224 nM. In experiment [7], this compound showed an EC50 of 153 nM. In experiment [5], this compound gave an Emax of 39%.

For the origin of these results see ChEMBL document CHEMBL1129251 (J Med Chem, 1996).
